The test system of assay [1] is Enterococcus faecalis. The experiment in a line: Antibacterial activity against Enterococcus faecalis ATCC 29212 at 3.25 mg/mL after 24 hrs by disk diffusion assay. In kind it is functional, organism-based. The method in brief: (§1)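 Disk diffusion on Mueller–Hinton agar per CLSI recommendations. Sterile 6 mm cellulose disks were impregnated with 20 μL of the DMSO solution at the stated concentration. Plates were incubated at 37 °C and growth-inhibition zone diameters were read at 24 h. Disks carrying DMSO alone served as solvent control.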

Assay [2] concerns Staphylococcus aureus. The experiment in a line: Antibacterial activity against Staphylococcus aureus ATCC 25923 at 3.25 mg/mL after 24 hrs by disk diffusion assay. The class given is functional, organism-based. The method in brief:
as §1

Assay [3] relates to Staphylococcus aureus. The experiment in a line: Antibacterial activity against Staphylococcus aureus ATCC 29213 at 3.25 mg/mL after 24 hrs by disk diffusion assay. The class given is functional, organism-based. The method in brief:
as §1

The subject of assay [4] is Escherichia coli. Briefly: Antibacterial activity against Escherichia coli ATCC 25922 at 3.25 mg/mL after 24 hrs by disk diffusion assay. The class given is functional, organism-based. The method in brief:
as §1

For assay [5], the system named is Pseudomonas aeruginosa. Briefly: Antibacterial activity against Pseudomonas aeruginosa ATCC 27853 at 3.25 mg/mL after 24 hrs by disk diffusion assay. The class given is functional, organism-based. Put shortly: as §1
Assay [6] deals with Escherichia coli. The experiment in a line: Antibacterial activity against Escherichia coli ATCC 25922 at 2.53 mg/mL after 24 hrs by disk diffusion assay. In kind it is functional, organism-based. The method in brief: as §1
Assay [7] relates to Staphylococcus aureus. Briefly: Antibacterial activity against Staphylococcus aureus ATCC 29213 at 5.8 mg/mL after 24 hrs by disk diffusion assay. The class given is functional, organism-based. The method in brief: as §1
Assay [8] deals with Staphylococcus aureus. The experiment in a line: Antibacterial activity against Staphylococcus aureus ATCC 29213 at 2.53 mg/mL after 24 hrs by disk diffusion assay. The class given is functional, organism-based. The method in brief:
as §1

Assay [9] has as its system Staphylococcus aureus. Briefly: Antibacterial activity against Staphylococcus aureus ATCC 25923 at 5.8 mg/mL after 24 hrs by disk diffusion assay. The class given is functional, organism-based. The method in brief: as §1
Assay [10] relates to Enterococcus faecalis. The experiment in a line: Antibacterial activity against Enterococcus faecalis ATCC 29212 at 2.53 mg/mL after 24 hrs by disk diffusion assay. In kind it is functional, organism-based. Put shortly: as §1
In assay [11] the test system is Staphylococcus aureus. Briefly: Antibacterial activity against Staphylococcus aureus ATCC 25923 at 2.53 mg/mL after 24 hrs by disk diffusion assay. In kind it is functional, organism-based. Put shortly:
as §1

Assay [12] deals with Escherichia coli. Briefly: Antibacterial activity against Escherichia coli ATCC 25922 at 5.8 mg/mL after 24 hrs by disk diffusion assay. In kind it is functional, organism-based. The method in brief:
as §1

Assay [13] relates to Pseudomonas aeruginosa. Briefly: Antibacterial activity against Pseudomonas aeruginosa ATCC 27853 at 2.53 mg/mL after 24 hrs by disk diffusion assay. In kind it is functional, organism-based. Put shortly:
as §1

Assay [14] concerns Enterococcus faecalis. The experiment in a line: Antibacterial activity against Enterococcus faecalis ATCC 29212 at 5.8 mg/mL after 24 hrs by disk diffusion assay. The class given is functional, organism-based. Put shortly:
as §1

Assay [15] has as its system Staphylococcus aureus. The experiment in a line: Antibacterial activity against Staphylococcus aureus ATCC 29213 at 10 mg/mL after 24 hrs by disk diffusion assay. The class given is functional, organism-based. The method in brief: as §1
The subject of assay [16] is Staphylococcus aureus. Briefly: Antibacterial activity against Staphylococcus aureus ATCC 25923 at 10 mg/mL after 24 hrs by disk diffusion assay. The following applies: ATCC 25923, 24 h, read-out: DIZ. In kind it is functional. Put shortly:
as §1

Assay [17] concerns Escherichia coli. Briefly: Antibacterial activity against Escherichia coli ATCC 25922 at 10 mg/mL after 24 hrs by disk diffusion assay. In kind it is functional, organism-based. Put shortly: as §1
Assay [18] has as its system Enterococcus faecalis. Briefly: Antibacterial activity against Enterococcus faecalis ATCC 29212 at 10 mg/mL after 24 hrs by disk diffusion assay. The class given is functional, organism-based. The method in brief:
as §1

Assay [19] relates to Staphylococcus aureus. The experiment in a line: Antibacterial activity against Staphylococcus aureus ATCC 25923 at 10 mg/mL freshly prepared compound after 24 hrs by disk diffusion assay. In kind it is functional. Put shortly: as §1
In assay [20] the test system is Staphylococcus aureus. Briefly: Antibacterial activity against Staphylococcus aureus ATCC 25923 at 10 mg/mL 1 month old compound stored at 4 degree C after 24 hrs by disk diffusion assay. The class given is functional. Particulars: ATCC 25923, 24 h, read-out: DIZ. The method in brief: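 Disk diffusion on Mueller–Hinton agar per CLSI recommendations. The DMSO solution had been stored 1 month at 4 °C before use and was compared with a freshly prepared solution. Sterile 6 mm cellulose disks were impregnated with 20 μL. Plates were incubated at 37 °C and inhibition zone diameter was read at 24 h.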

The subject of assay [21] is Pseudomonas aeruginosa. Briefly: Antibacterial activity against Pseudomonas aeruginosa ATCC 27853 at 5 mg/mL after 24 hrs by disk diffusion assay. The class given is functional, organism-based. The method in brief:
as §1

The test system of assay [22] is Staphylococcus aureus. The experiment in a line: Antibacterial activity against Staphylococcus aureus ATCC 29213 at 5 mg/mL after 24 hrs by disk diffusion assay. The class given is functional, organism-based. The method in brief: as §1
Assay [23] deals with Escherichia coli. The experiment in a line: Antibacterial activity against Escherichia coli ATCC 25922 at 5 mg/mL after 24 hrs by disk diffusion assay. The class given is functional, organism-based. Put shortly:
as §1

Assay [24] deals with Enterococcus faecalis. The experiment in a line: Antibacterial activity against Enterococcus faecalis ATCC 29212 at 5 mg/mL after 24 hrs by disk diffusion assay. The class given is functional, organism-based. Put shortly: as §1
The subject of assay [25] is Staphylococcus aureus. The experiment in a line: Antibacterial activity against Staphylococcus aureus ATCC 25923 at 5 mg/mL after 24 hrs by disk diffusion assay. The class given is functional, organism-based. Put shortly: as §1
The test system of assay [26] is Escherichia coli. The experiment in a line: Antibacterial activity against Escherichia coli ATCC 25922 at 2.83 mg/mL after 24 hrs by disk diffusion assay. The class given is functional, organism-based. Put shortly: as §1
Assay [27] concerns Enterococcus faecalis. Briefly: Antibacterial activity against Enterococcus faecalis ATCC 29212 at 1.25 mg/mL after 24 hrs by disk diffusion assay. In kind it is functional, organism-based. Put shortly: as §1
Assay [28] deals with Staphylococcus aureus. Briefly: Antibacterial activity against Staphylococcus aureus ATCC 29213 at 1.25 mg/mL after 24 hrs by disk diffusion assay. The class given is functional, organism-based. The method in brief: as §1
In assay [29] the test system is Staphylococcus aureus. The experiment in a line: Antibacterial activity against Staphylococcus aureus ATCC 25923 at 1.25 mg/mL after 24 hrs by disk diffusion assay. In kind it is functional, organism-based. The method in brief: as §1
Assay [30] has as its system Staphylococcus aureus. The experiment in a line: Antibacterial activity against Staphylococcus aureus ATCC 25923 at 2.83 mg/mL after 24 hrs by disk diffusion assay. The class given is functional, organism-based. The method in brief: as §1
Assay [31] deals with Enterococcus faecalis. Briefly: Antibacterial activity against Enterococcus faecalis ATCC 29212 at 2.83 mg/mL after 24 hrs by disk diffusion assay. The class given is functional, organism-based. The method in brief: as §1
The test system of assay [32] is Staphylococcus aureus. Briefly: Antibacterial activity against Staphylococcus aureus ATCC 29213 at 2.83 mg/mL after 24 hrs by disk diffusion assay. The class given is functional, organism-based. The method in brief: as §1
In assay [33] the test system is Pseudomonas aeruginosa. Briefly: Antibacterial activity against Pseudomonas aeruginosa ATCC 27853 at 2.83 mg/mL after 24 hrs by disk diffusion assay. The class given is functional, organism-based. The method in brief: as §1
Assay [34] has as its system Escherichia coli. Briefly: Antibacterial activity against Escherichia coli ATCC 25922 at 1.88 mg/mL after 24 hrs by disk diffusion assay. In kind it is functional, organism-based. The method in brief: (§2)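 Disk diffusion on Mueller–Hinton agar, run per CLSI recommendations. Sterile 6 mm cellulose disks each carried 20 μL of a DMSO solution. Reference drugs were dosed to equal the maximum amount releasable from the calixarene podands. Disks with DMSO alone served as solvent controls. Plates were incubated at 37 °C, and growth-inhibition zone diameter (mm) was read at 24 h.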

The test system of assay [35] is Staphylococcus aureus. The experiment in a line: Antibacterial activity against Staphylococcus aureus ATCC 25923 at 1.88 mg/mL after 24 hrs by disk diffusion assay. The class given is functional, organism-based. The method in brief:
as §2

In assay [36] the test system is Enterococcus faecalis. Briefly: Antibacterial activity against Enterococcus faecalis ATCC 29212 at 1.88 mg/mL after 24 hrs by disk diffusion assay. In kind it is functional, organism-based. Put shortly:
as §2

For assay [37], the system named is Staphylococcus aureus. Briefly: Antibacterial activity against Staphylococcus aureus ATCC 29213 at 1.88 mg/mL after 24 hrs by disk diffusion assay. In kind it is functional, organism-based. Put shortly: as §2
In assay [38] the test system is Pseudomonas aeruginosa. Briefly: Antibacterial activity against Pseudomonas aeruginosa ATCC 27853 at 1.88 mg/mL after 24 hrs by disk diffusion assay. In kind it is functional, organism-based. Put shortly:
as §2

Activity calls are given as the source filed them. No cut-off for these calls is given here.

For `CC(C)(C)c1cc2c(O)c(c1)Cc1cc(C(C)(C)C)cc(c1OCCCO)Cc1cc(C(C)(C)C)cc(c1O)Cc1cc(C(C)(C)C)cc(c1OCCCO)C2`, the result in assay [1], in [2], in [3], in assay [4] and in [5] was inactive.

In the case of `CC(C)(C)c1cc2c(O)c(c1)Cc1cc(C(C)(C)C)cc(c1OCCCOC(=O)[C@@H]1N3C(=O)[C@@H](NC(=O)COc4ccccc4)[C@H]3SC1(C)C)Cc1cc(C(C)(C)C)cc(c1O)Cc1cc(C(C)(C)C)cc(c1OCCCOC(=O)[C@@H]1N3C(=O)[C@@H](NC(=O)COc4ccccc4)[C@H]3SC1(C)C)C2`, the outcome in assay [6], in assay [7], in [8], in assay [10], in assay [11] and in assay [12] was inactive. Further, the outcome in assay [13] and in assay [14] was inactive. In addition, in [9], the result was Active.

Consider `CCn1cc(C(=O)OCCCOc2c3cc(C(C)(C)C)cc2Cc2cc(C(C)(C)C)cc(c2O)Cc2cc(C(C)(C)C)cc(c2OCCCOC(=O)[C@@H]2N4C(=O)[C@@H](NC(=O)COc5ccccc5)[C@H]4SC2(C)C)Cc2cc(C(C)(C)C)cc(c2O)C3)c(=O)c2ccc(C)nc21`, for which the result in assay [15], in assay [17] and in [18] was inactive. The zone of inhibition at 10000 µg/mL was found to be 31.5 mm in assay [16] and 35 mm in assay [20]. In [19], the “diameter of the inhibition zone (DIZ)” value was determined as 30 mm.

With `CCn1cc(C(=O)OCCCOc2c3cc(C(C)(C)C)cc2Cc2cc(C(C)(C)C)cc(c2O)Cc2cc(C(C)(C)C)cc(c2OCCCOC(=O)c2cn(CC)c4nc(C)ccc4c2=O)Cc2cc(C(C)(C)C)cc(c2O)C3)c(=O)c2ccc(C)nc21`, the result in [21], in assay [22], in assay [23], in assay [24] and in [25] was inactive.

In the case of `CC1(C)S[C@@H]2[C@H](NC(=O)COc3ccccc3)C(=O)N2[C@H]1C(=O)O`, the result in assay [26], in [31] and in assay [33] was inactive. The outcome in assay [27], in [28], in [29], in assay [30] and in [32] was Active.

Consider `CCn1cc(C(=O)O)c(=O)c2ccc(C)nc21`, for which the outcome in assay [34], in assay [35] and in [37] was Active. Also, the result in assay [36] and in [38] was inactive.

Values taken from ChEMBL document CHEMBL1938293, “Molecular drug-organiser: synthesis, characterization and biological evaluation of penicillin V and/or nalidixic acid calixarene-based podands” (2011).
